Measurements as given in PubChem BioAssay.
The source made the active and inactive calls. Rule as the data show it, unless noted: active = inhibition above about 30%; inactive = the rest.

Experiments:
[1] = HUVEC growth inhibition – cell-based, human, primary screen (AID 575;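 active = viability at or below 30% in both replicate assays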;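 also: 100% = median of untreated cell wells with 0.1% DMSO on each plate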); conditions: HUVEC proliferation, CellTiter-Glo luminescence, 72 h; at 10 µM; stronger effect = lower value
Procedure, shortened: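 Assay system: primary human umbilical vein endothelial cells / Buffer or medium: endothelial basal medium with 2% FBS plus growth supplements / Compound dosing: one dose, 10 µM final, 0.1% DMSO / Timing: 72 h treatment at 37 °C / Signal: CTG luminescence / Benchmarks: 32 DMSO-only cell-control wells (high), 32 MePR drug-control wells (low) per plate / Plate: collagen-coated 384-well format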

[2] = H69AR cell proliferation blockers – human, duplicate replicates, primary screen (AID 580;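 active = viability at or under a set limit in both replicates, limit being median viability minus 3 SD, cut at about 48% in these data, passing the limit was not always enough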;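 also: 100% = mean luminescence of untreated wells and 0% = no signal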); conditions: H69AR lung tumor cells viability, ATP luminescence, 72 h; at 10 µM; stronger effect = lower value
[3] = MRP1 drug-resistance reversers in H69AR cells – cell-based, doxorubicin co-treatment, pilot screen (AID 601;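 active = viability loss from added drug above about 55%, and viability with drug at most 40%, in both replicates, limit read from the data, passing the limit was not always enough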); conditions: CellTiter-Glo, 72 h, at 10 µM; for differential viability (reversal): stronger effect = higher value
[4] = yeast transport mutant growth inhibition pilot in 384-well plates, post-Golgi transport modulator project (AID 636; in the data active = inhibition above about 31%); conditions: absorbance 615 nm, about 18 h, stronger effect = higher value
[5] = growth suppression of yeast trafficking mutant, preliminary HTS, modulators of trafficking downstream of Golgi apparatus project, 1536-format plate, OD 615 nm (AID 637); conditions: yeast transport mutant growth, absorbance 615 nm, 18 h; stronger effect = higher value
[6] = H69AR cells + 2 uM doxorubicin, measured here: viability with 2 uM doxorubicin, stronger effect = lower value
[7] = H69AR cells, compound alone cytotoxicity

Structure (SMILES) | viability [1] | viability [2] | differential viability (reversal) ([3]; H69AR cells + 2 uM doxorubicin) | viability [3, 6] [%] | viability [3, 7] [%] | inhibition [4] | inhibition [5]
O=C1CN(c2ccccc2F)C(=O)CN1c1ccccc1F | 112% (inactive) | 102% (inactive) | 10.3% (inactive) | 92.2 | 102 | -1.97% (inactive) | -0.63% (inactive)
Cc1cc(NC(=O)CCC(=O)N(CC2CCCO2)C(C(=O)NC2CCCC2)c2ccccc2C)no1 (configuration not stated) | 86.4% (inactive) | 96.7% (inactive) | 13.5% (inactive) | 83.2 | 96.7 | -2.11% (inactive) | 5.4% (inactive)
CC1CC(C)CN(CCCNC(=O)c2ccc3c(c2)NC(=O)C(N2CCCCC2)S3)C1 (configuration not stated) | 88.6% (inactive) | 87.8% (inactive) | 4.94% (inactive) | 82.8 | 87.8 | 2.4% (inactive) | -7.14% (inactive)
Cc1nc2ccc(NC(=O)NCc3ccco3)cc2s1 | 103% (inactive) | 90.6% (inactive) | 7.41% (inactive) | 83.2 | 90.6 | -4.67% (inactive) | 9.37% (inactive)
COc1cccc(N2CCN(c3ncnc4c3[nH]c3ccc(F)cc34)CC2C)c1 (configuration not stated) | 2.17% (active) | 3.55% (active) | -1.01% (inactive) | 4.56 | 3.55 | 71% (active) | 29.6% (inactive)
COc1cccc(-c2cc(C(F)(F)F)n3nc(N)nc3n2)c1 | 92.3% (inactive) | 88.9% (inactive) | -2.71% (inactive) | 91.6 | 88.9 | -0.53% (inactive) | 10.3% (inactive)
COc1ccc2oc(C)c(C(=O)Cn3ccnc3)c2c1 | 92.8% (inactive) | 87.8% (inactive) | -2.3% (inactive) | 90.1 | 87.8 | 1.69% (inactive) | 24.8% (inactive)
CCOC(=O)NC(c1ccccc1)C1CCCCC1=O (configuration not stated) | 103% (inactive) | 94.2% (inactive) | 5.88% (inactive) | 88.3 | 94.2 | -3.64% (inactive) | 0.32% (inactive)
O=C(NC1=NCCS1)c1nc(-c2ccccc2)n(-c2ccccc2)n1 | 70.4% (inactive) | 101% (inactive) | 8.75% (inactive) | 92.1 | 101 | -3.73% (inactive) | 0.63% (inactive)
Cc1ccccc1Cn1nc(C)c(NC(=O)c2noc3c2CCCC3)c1C | 75.7% (inactive) | 97.3% (inactive) | 2.39% (inactive) | 95 | 97.3 | -3.12% (inactive) | -10.3% (inactive)
CCOc1ccc(NC(=O)c2ccncc2)cc1 | 112% (inactive) | 99.9% (inactive) | 11.4% (inactive) | 88.5 | 99.9 | -2.89% (inactive) | -0.63% (inactive)
CN(C)C(CNc1nnnn1-c1ccccc1)c1ccco1 (configuration not stated) | 79.2% (inactive) | 77.4% (inactive) | 5% (inactive) | 72.4 | 77.4 | -3.77% (inactive) | 1.11% (inactive)
CCCC(=O)N1CCN(c2ccc(NC(=O)c3ccc(Br)o3)cc2)CC1 | 125% (inactive) | 104% (inactive) | 3.6% (inactive) | 101 | 104 | 1.58% (inactive) | -2.22% (inactive)
Cc1noc(NS(=O)(=O)c2ccc(NC(=O)CCC3CCCC3)cc2)c1C | 88.9% (inactive) | 94% (inactive) | 11.6% (inactive) | 82.4 | 94 | -4.03% (inactive) | -0.16% (inactive)
CC(NC(=O)OCc1ccccc1)C(=O)N1CC(O)CC1C(=O)O (configuration not stated) | 82.5% (inactive) | 98.5% (inactive) | 17.6% (inactive) | 81 | 98.5 | -0.39% (inactive) | -1.59% (inactive)
O=C(NCc1ccc(F)cc1)c1cc(-c2ccco2)on1 | 93.4% (inactive) | 92.5% (inactive) | -8.09% (inactive) | 101 | 92.5 | -2.89% (inactive) | -5.56% (inactive)
CCOC(=O)c1cc(-c2ccc(N)cc2)sc1N | 92.5% (inactive) | 93.4% (inactive) | 8.46% (inactive) | 84.9 | 93.4 | -5.07% (inactive) | -0.95% (inactive)
CC(CN1CCCCC1)OC(=O)c1ccc(Cl)cc1Cl (configuration not stated) | 96.7% (inactive) | 92.9% (inactive) | 7.05% (inactive) | 85.9 | 92.9 | 0.53% (inactive) | -3.65% (inactive)
CCOc1ccccc1OCC(=O)NCc1ccco1 | 84.3% (inactive) | 85.3% (inactive) | 0.205% (inactive) | 85.1 | 85.3 | -3.6% (inactive) | -0.32% (inactive)
COC(=O)c1ccc(C2CC(=O)Nc3cc(OC)c(OC)c(OC)c32)cc1 (configuration not stated) | 83.6% (inactive) | 89.4% (inactive) | 11.6% (inactive) | 77.8 | 89.4 | -3.47% (inactive) | 0.63% (inactive)
O=c1c2ccccc2c(C=Nc2ccc(Cl)cn2)c(O)n1-c1cc(Cl)ccc1N1CCOCC1 | 91.7% (inactive) | 89.1% (inactive) | 7.31% (inactive) | 81.8 | 89.1 | -0.65% (inactive) | -3.49% (inactive)
